Reference: the EternaBench riboswitch data

Assays:
MS2 coat protein [1] = experiment: apparent Kd, MS2 coat protein; higher = weaker binding; RNA-MaP array; tryptophan 2.4 mM where present
In short: (§1)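 The apparent Kd is the median of filtered binding-curve fits, one per cluster, to green signal normalised to red-channel RNA signal and control-cluster median Fmax. The clusters were on Illumina sequencing chips, and stalled E. coli RNA polymerase had transcribed the designs on them. Titration used SNAP-549-labelled MS2 coat protein from 0.7 or 1.5 nM, doubling to 3 µM, without and then with constant ligand, in 100 mM Tris-HCl pH 7.5, 80 mM KCl, 4 mM MgCl2, BSA, DTT, yeast tRNA and Tween-20.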

MS2 coat protein [2] = experiment: apparent Kd, MS2 coat protein; higher = weaker binding; RNA-MaP array; theophylline 2 mM where present
In short: as §1

[3] = designed as: ON switch for tryptophan, no ligand
[4] = ligand present: tryptophan, designed as: ON switch for tryptophan
[5] = designed as: OFF switch for tryptophan, no ligand
[6] = ligand present: tryptophan, designed as: OFF switch for tryptophan
[7] = designed as: OFF switch for theophylline, no ligand
[8] = ligand present: theophylline, designed as: OFF switch for theophylline
[9] = designed as: ON switch for theophylline, no ligand
[10] = ligand present: theophylline, designed as: ON switch for theophylline

Sequence	apparent Kd (MS2 coat protein [2]; [7]) [nM]	apparent Kd (MS2 coat protein [2]; [8]) [nM]	apparent Kd (MS2 coat protein [2]; [9]) [nM]	apparent Kd (MS2 coat protein [2]; [10]) [nM]	also measured
ACACAUGAGGAUCACCCAUGUUGAGGAACACGAGGACCGGUACGGCCGCCACUCGACACAUGAGGAUCACCCAUGUGAUCACCCA	–	–	–	–	apparent Kd (MS2 coat protein [1]; [3]): 141 nM; apparent Kd (MS2 coat protein [1]; [4]): 169 nM
AAUAAUAUCCUCAUGUGAGUCGUACCAUAACGAGGACCGGUACGGCCGCCACUCGAACAUGAGGAUCACCCAUGUAGGUAUGAUA	–	–	–	–	apparent Kd (MS2 coat protein [1]; [3]): 85.9 nM; apparent Kd (MS2 coat protein [1]; [4]): 200 nM
CUAUAAAUAGCGGCCGCCACUUACUCAUGAGGUAACAACAUGAGGAUCACCCAUGUUUGAGGAUCAAGGACCGGGCUAUUUAUAG	–	–	–	–	apparent Kd (MS2 coat protein [1]; [3]): 29.8 nM; apparent Kd (MS2 coat protein [1]; [4]): 17.6 nM
GGGAGGGAGGCGGCCGCCACUGAUUUUCAUAUAUAUAUAACAUGAGGAUCACCCAUGUAGAUAUACAGGACCGGGCCUUUUUUUU	–	–	–	–	apparent Kd (MS2 coat protein [1]; [3]): 20.4 nM; apparent Kd (MS2 coat protein [1]; [4]): 19.5 nM
CCAUUGAUGACGGCCGCCACUGUCUACAUGAGGAUCACCCAUGUAUAGCAGGGUGGACCUAUGGACAGGACCGGGUCACUUGUCC	–	–	–	–	apparent Kd (MS2 coat protein [1]; [5]): 11 nM; apparent Kd (MS2 coat protein [1]; [6]): 12.3 nM
UUAUGCAGGUCGGCCGCCACUACACACAUGAGGAUCACCCAUGUAGUUACUGGGUGAAGUGGCAGUAGGACCGGGACCUGCAUAU	–	–	–	–	apparent Kd (MS2 coat protein [1]; [3]): 371 nM; apparent Kd (MS2 coat protein [1]; [4]): 227 nM
AUGACUCACAAAGAAGAUAAAAUGGGUGAACGAGGACCGGUACGGCCGCCACUCGGACAUGAGGAUCACCCAUGUCCAUGUGCAA	–	–	–	–	apparent Kd (MS2 coat protein [1]; [5]): 22.1 nM; apparent Kd (MS2 coat protein [1]; [6]): 28.8 nM
CGCGGUUGAGAUGGGCCUUUGAUAAGUCUGCGAGGACCGGUACGGCCGCCACUCGAGGACAUGAGGAUCACCCAUGUACUUCGCG	–	–	–	–	apparent Kd (MS2 coat protein [1]; [5]): 47.3 nM; apparent Kd (MS2 coat protein [1]; [6]): 17.8 nM
ACAUGAGGAUCACCCAUGUUUGAUGUUCCUCGAGGACCGGUACGGCCGCCACUCGAACGAGUGGCGCGCGAGUGCGCACUCGCGC	–	–	–	–	apparent Kd (MS2 coat protein [1]; [3]): 12.2 nM; apparent Kd (MS2 coat protein [1]; [4]): 12.5 nM
UGGGUACCGACGGCCGCCACUGACUAUAGACAUGAGGAUCACCCAUGUAGAGAUCCUAGACUACCCAGGACCGGGUCUGGUGCUA	–	–	–	–	apparent Kd (MS2 coat protein [1]; [5]): 124 nM; apparent Kd (MS2 coat protein [1]; [6]): 220 nM
CUAUAUGGAAACAUAUAGAAGCGAAAGCAACGAGGACCGGUACGGCCGCCACUCGAAGAGUGGUGGACAUGAGGAUCACCCAUGU	–	–	–	–	apparent Kd (MS2 coat protein [1]; [3]): 63.3 nM; apparent Kd (MS2 coat protein [1]; [4]): 52.8 nM
ACCGCGGUAUCGGCCGCCACUUGUGGGUUAAAUCUGGUACAUGAGGAUCACCCAUGUGUCUCCUCGAGGACCGGGAUAGCGUGAC	–	–	–	–	apparent Kd (MS2 coat protein [1]; [3]): 158 nM; apparent Kd (MS2 coat protein [1]; [4]): 23.9 nM
CAAUAAGUACCGGUCCUCAGAUCCUCAUGACGAGGACCGGUACGGCCGCCACUCGAAACAUGAGGAUCACCCAUGUAAUAAUAAC	–	–	–	–	apparent Kd (MS2 coat protein [1]; [5]): 40.9 nM; apparent Kd (MS2 coat protein [1]; [6]): 30.5 nM
UGAUACCAGUCGGCCGCCACUACAUGAGGAUCACCCAUGUAUGGGUCAAUGCUAGAUACUAGCAGUAGGACCGGGACUGGUAUCU	–	–	–	–	apparent Kd (MS2 coat protein [1]; [5]): 11.4 nM; apparent Kd (MS2 coat protein [1]; [6]): 36.1 nM
GACCCAUGAGUUGUAAAAGCUCAUGGGUCGCGAGGACCGGUACGGCCGCCACUCGGCUGUACAUGAGGAUCACCCAUGUCAGGGU	–	–	–	–	apparent Kd (MS2 coat protein [1]; [3]): 134 nM; apparent Kd (MS2 coat protein [1]; [4]): 761 nM
UGUAUUGGAAACAGUACUAGUGAUCCGGUCCGAGGACCGGUACGGCCGCCACUCGAUAUAAAUAAACAUGAGGAUCACCCAUGUA	–	–	–	–	apparent Kd (MS2 coat protein [1]; [5]): 14.9 nM; apparent Kd (MS2 coat protein [1]; [6]): 29.8 nM
UAUUAUCAGUCGGCCGCCACUGACACAUGAGGAUCACCCAUGUAAUUUGGGUUAUAUAUAAAUUACAGGACCGGGACAAAUGCUA	–	–	–	–	apparent Kd (MS2 coat protein [1]; [5]): 341 nM; apparent Kd (MS2 coat protein [1]; [6]): 280 nM
UGACAUUGCUCAGAUACCAGACAUGAGGAUCACCCAUGUACCAAGAGUACAAAUUAAAAUGUCCCUUGGCAGCUGAGCAAUGUCU	19.6	483	–	–	–
UAAAACAUGAGGAUCACCCAUGUAAUUGAUACCAGAGUGAUGAUCCUCCCUUGGCAGCAAAUAACGCAUUGAUUACAAUGCGAAA	–	–	42.7	215	–
CUCUGAGUGAGCAAUCACUCAGAGGCGGAUACCAGCGAGGUCCAUCGCCCUUGGCAGCCGAACAUGAGGAUCACCCAUGUCGGUA	–	–	10.1	16.6	–
CAAACAUGAGGAUCACCCAUGUAAUCAGAUACCAGUGACGAAAGUCACCCUUGGCAGCUGAUUACUUUAGUUCUAAGGUGUUUGA	92.6	56.6	–	–	–
UGUAACAUGAGGAUCACCCAUGUGCACGAUACCAGCUUCGAAAGAGGCCCUUGGCAGCGUAUGCGUAAGCUGUAUAAUAUAUAUC	–	–	11.4	13.6	–
GGGCCUGUAAGCAGACCCACAGCGGGUGAUACCAGCAAUAAAACUUGCCCUUGGCAGCACACAGCUACAUGAGGAUCACCCAUGU	–	–	43.2	83.2	–

Sequence	apparent Kd (MS2 coat protein [2]; [7]) [nM]	apparent Kd (MS2 coat protein [2]; [8]) [nM]	apparent Kd (MS2 coat protein [2]; [9]) [nM]	apparent Kd (MS2 coat protein [2]; [10]) [nM]	also measured
AGACAUGAGGAUCACCCAUGUAGUACGGAUACCAGAUCCAGAUGCGUCCCUUGGCAGCUGUAGUACAGCGUUACAUCGCUCAUAG	37.9	70.7	–	–	–
UCGCAUUGCUGCGAUACCAGACAUGAGGAUCACCCAUGUACCAAGGUACGAAAAUAACAUGUCCCUUGGCAGCGCAGCAAUGCGU	12.8	322	–	–	–
UGAGAUCCUCAUGAUACCAGUGUACUACAUGAGGAUCACCCAUGUAGCAACAUCUGUAGACACCCUUGGCAGCAUGAGACCACGU	–	–	18.3	23.7	–
GAUGAACUAUUUGAUACCAGACUACAUGAGGAUCACCCAUGUGUGUUUAUACUUCAGUCAGUCCCUUGGCAGCAAAUAGUUUAUC	147	306	–	–	–
UAAAACAUGAGGAUCACCCAUGUAUUUGAUACCAGAGUGAUGAUCCUCCCUUGGCAGCAAAUAACGCAUUGAUUACAAUGCGAAA	–	–	42.8	143	–
GAGGGUGGGUCUCUAAUCCGUUUGACGGAUACCAGCGAGAGAUAUCGCCCUUGGCAGCCGACGACAUGAGGAUCACCCAUGUAAA	15.6	101	–	–	–
UCCACAUGAGGAUCACCCAUGUAAUCAGAUACCAGUGACGAAAGUCACCCUUGGCAGCUGAUUACUUUAGUUCGAGGGUGUUUGA	102	202	–	–	–
AAUAUAAGUGUAAUUAUAUUUAUAUCUGAUACCAGACUCUCAUGUGUCCCUUGGCAGCAGUUACAUGAGGAUCACCCAUGUAUUA	–	–	76	21.6	–
CGUACAUGAGGAUCACCCAUGUAGAGUGAUACCAGUCUACCUAGUGACCCUUGGCAGCACAUCGAUGGCAUCGGUGAUGCCGUUU	–	–	87.3	83.3	–
AUAAUGGGUAUCGGAUUAUCAUGAUAUGAUACCAGAUACUUAGAUAUCCCUUGGCAGCAUGAGGACAUGAGGAUCACCCAUGUAU	35	61.8	–	–	–
CAAUAAGUAACUGAUACCAGUGUACUGACAUGAGGAUCACCCAUGUUGGGUUUUGUUGUACACCCUUGGCAGCAGAAUCUUAUUG	60.3	80.7	–	–	–
ACGACGCAUACAGAUACCAGUAGCCGAGAAACAUGAGGAUCACCCAUGUCGAGCGACAACUGCCCUUGGCAGCUGUAUGCGUCAG	–	–	8.49	8.34	–
UGUAUGUGAUUUGAUACCAGACCAACUGGUAAAACAUGAGGAUCACCCAUGUAAACUUGGGUCCCUUGGCAGCAAAUCGCAUACU	–	–	80.5	10.9	–
UACAUGAGGAUCACCCAUGUAUAGAGGGAUACCAGUGUCAGUGAGCACCCUUGGCAGCCCGCGAACAAUGGGUGCGCUAAAUAGU	30.4	56.9	–	–	–
AUUAAUAGUUGUGAUACCAGACGAACAUGAGGAUCACCCAUGUAACUUUUAGGUGUUGUAGUCCCUUGGCAGCACUAUUUAGUUA	–	–	42.7	35.3	–
UUUUUUAUCAUGGCGUAUCGGAAAACCGAUACCAGUACAGAAAUGUACCCUUGGCAGCGGCGUUUUACAUGAGGAUCACCCAUGU	14.5	69.2	–	–	–
AUGGCGUUGGUGUAGCUGUGAAAUGGCGAUACCAGCGUGGAAACACGCCCUUGGCAGCGCCAAAACAUGAGGAUCACCCAUGUUA	20.1	96.6	–	–	–
AACCGAGGCUAUCCUCUAAGAAUAUGUGAUACCAGAAUAAUUUUAUUCCCUUGGCAGCAUGACAUGAGGAUCACCCAUGUGUCUU	–	–	134	134	–
UCGCUCGCAGAAAUGCGAGCGAGUUGCGAUACCAGCCCGGAAACGGGCCCUUGGCAGCGCACAUGAGGAUCACCCAUGUCAUGUU	17.4	23.8	–	–	–
ACAAGUCCUCAUGAUACCAGCGAUGAGACAUAGUCUCAACAUGAGGAUCACCCAUGUAUUCGCCCUUGGCAGCAUACGGUUUUUG	–	–	301	28.5	–
AGCGACAUGCGUGAUACCAGCUACAUGAGGAUCACCCAUGUCAGCAGGAAACUGCUGUGUAGCCCUUGGCAGCACAGUGCAUGUC	12.7	24.7	–	–	–
UUUACAUGAGGAUCACCCAUGUGCCAUGAUACCAGACAUGAAAAUGUCCCUUGGCAGCAUGAAAGAUCCACGUCGGAAACGACGG	–	–	176	308	–
